Experimental data reported in ChEMBL document CHEMBL1138900, “2,5-diketopiperazines as potent, selective, and orally bioavailable oxytocin antagonists. 3. Synthesis, pharmacokinetics, and in vivo potency” (J Med Chem, 2006).
Values after ≈ are worked out from the molar mass of the structure shown.

What was measured:
[1] = Solubility of the compound; type: physicochemical
In short: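 Aqueous solubility (mg mL⁻¹) measured by precipitation followed by HPLC.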

[2] = Clearance in dog; type: ADME, organism-based, Canis lupus familiaris; details: in vivo
In short: (§1)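 Dog pharmacokinetics, n = 3; dosed at 0.6 mg/kg in 5% DMSO/95% PEG400. AUC reported as ng·h mL⁻¹ and clearance as mL min⁻¹ kg⁻¹.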

[3] = AUC in dog; type: ADME, organism-based, Canis lupus familiaris; parameters: concentration or dose not given beside the values; details: plasma; in short: as §1
[4] = Oral bioavailability in rat; type: ADME, organism-based; details: in vivo
[5] = Clearance in rat; type: ADME, organism-based; details: in vivo
In short: (§2)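 Rat pharmacokinetics, n = 4; dosed at 5 mg/kg in 5% DMSO/95% PEG400. AUC in ng·h mL⁻¹, clearance in mL min⁻¹ kg⁻¹, half-life in h.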

Oxytocin receptor [6] = target: T1, Oxytocin receptor (Homo sapiens, UniProt P30559); experiment: Displacement of [3H]oxytocin from human OTR
T1 sequence (P30559 whole entry): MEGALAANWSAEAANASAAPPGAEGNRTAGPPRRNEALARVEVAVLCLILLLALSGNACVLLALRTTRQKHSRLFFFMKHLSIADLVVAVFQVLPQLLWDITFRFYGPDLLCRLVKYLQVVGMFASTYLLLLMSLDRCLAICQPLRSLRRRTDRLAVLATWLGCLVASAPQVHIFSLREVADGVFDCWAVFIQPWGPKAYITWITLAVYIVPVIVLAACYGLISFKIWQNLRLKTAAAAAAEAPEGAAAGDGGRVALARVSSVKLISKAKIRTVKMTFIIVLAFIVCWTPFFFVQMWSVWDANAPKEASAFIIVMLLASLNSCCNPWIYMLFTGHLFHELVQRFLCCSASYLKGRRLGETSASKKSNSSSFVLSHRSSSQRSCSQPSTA

[7] = AUC in rat; type: ADME, organism-based; parameters: concentration or dose not given beside the values; details: plasma; in short: as §2
Canis familiaris = experiment: (§3) Oral bioavailability in dog; type: ADME, organism-based, Canis lupus familiaris; details: in vivo
[8] = Lipophilicity, log D by CHI method; type: physicochemical; details: read-out: Log D
In short: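 Lipophilicity determined by an HPLC-based method.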

[9] = Volume of distribution in rat; type: ADME, organism-based; details: in vivo, read-out: Vdss
Cytochrome P450 1A2 = target: T2, Cytochrome P450 1A2 (Homo sapiens, UniProt P05177); experiment: Inhibition of CYP450 1A2 transfected in human microsome; type: ADME
T2 sequence (P05177 whole entry): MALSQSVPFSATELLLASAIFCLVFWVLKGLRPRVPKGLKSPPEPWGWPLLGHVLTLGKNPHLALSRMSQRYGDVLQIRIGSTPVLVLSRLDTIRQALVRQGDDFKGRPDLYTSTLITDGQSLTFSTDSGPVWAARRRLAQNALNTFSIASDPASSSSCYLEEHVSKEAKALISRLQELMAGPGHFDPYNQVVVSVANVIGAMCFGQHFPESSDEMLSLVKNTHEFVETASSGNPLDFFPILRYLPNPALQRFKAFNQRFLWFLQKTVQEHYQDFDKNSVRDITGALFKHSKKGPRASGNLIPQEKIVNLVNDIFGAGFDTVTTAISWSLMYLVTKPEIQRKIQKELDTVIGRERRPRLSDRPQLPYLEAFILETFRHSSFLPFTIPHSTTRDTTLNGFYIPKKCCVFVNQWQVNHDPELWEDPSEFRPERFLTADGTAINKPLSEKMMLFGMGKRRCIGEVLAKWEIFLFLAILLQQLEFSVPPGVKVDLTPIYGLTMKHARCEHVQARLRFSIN
In short: (§4)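 Recombinant human CYP isozymes, with reaction progress followed by fluorogenic substrates; DEF and 7-benzyloxyquinoline used as CYP3A4 substrates. Compounds dissolved at 1.65 mM in DMSO/methanol and serially diluted to give IC50 (μM). A positive control run for each isozyme.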

[10] = Volume of distribution in dog; type: ADME, organism-based, Canis lupus familiaris; details: in vivo, read-out: Vdss
[11] = Half life in rat; type: ADME, organism-based; details: in vivo; in short: as §2
Cytochrome P450 2C9 = Cytochrome P450 2C9 (Homo sapiens, UniProt P11712); experiment: Inhibition of CYP450 2C9 transfected in human microsome; type: ADME; in short: as §4
Sequence of Cytochrome P450 2C9 (P11712 whole entry): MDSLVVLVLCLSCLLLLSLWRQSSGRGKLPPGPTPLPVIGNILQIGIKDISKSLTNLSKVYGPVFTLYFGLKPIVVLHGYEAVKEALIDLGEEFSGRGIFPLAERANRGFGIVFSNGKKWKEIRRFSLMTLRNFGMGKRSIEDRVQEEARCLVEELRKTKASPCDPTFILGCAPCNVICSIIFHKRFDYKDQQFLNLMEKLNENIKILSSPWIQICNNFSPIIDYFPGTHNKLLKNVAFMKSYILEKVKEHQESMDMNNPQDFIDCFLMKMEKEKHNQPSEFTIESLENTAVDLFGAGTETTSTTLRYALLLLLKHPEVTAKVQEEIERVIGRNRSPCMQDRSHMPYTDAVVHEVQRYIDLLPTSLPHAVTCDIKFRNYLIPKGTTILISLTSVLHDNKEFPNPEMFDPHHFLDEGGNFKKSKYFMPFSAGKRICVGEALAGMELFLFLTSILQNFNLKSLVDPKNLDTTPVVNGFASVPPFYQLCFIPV

Vasopressin V1b receptor = target: T3, Vasopressin V1b receptor (Homo sapiens, UniProt P47901); experiment: Displacement of vasopressin from human V1bR
T3 sequence (P47901 whole entry): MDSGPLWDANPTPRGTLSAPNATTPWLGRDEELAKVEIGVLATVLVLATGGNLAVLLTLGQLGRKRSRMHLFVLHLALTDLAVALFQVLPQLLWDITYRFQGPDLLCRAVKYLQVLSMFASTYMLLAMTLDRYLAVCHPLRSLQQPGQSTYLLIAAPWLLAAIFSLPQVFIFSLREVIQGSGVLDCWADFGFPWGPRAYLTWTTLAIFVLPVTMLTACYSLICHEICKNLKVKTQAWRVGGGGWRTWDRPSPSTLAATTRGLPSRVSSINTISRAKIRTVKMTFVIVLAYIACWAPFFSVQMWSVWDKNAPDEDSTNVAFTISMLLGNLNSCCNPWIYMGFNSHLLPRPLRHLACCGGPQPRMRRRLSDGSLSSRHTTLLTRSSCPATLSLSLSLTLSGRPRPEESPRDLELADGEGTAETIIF

Oxytocin receptor [12] = target: T4, Oxytocin receptor (Rattus norvegicus, UniProt P70536); experiment: Displacement of [3H]oxytocin from rat OTR
T4 sequence (P70536 whole entry): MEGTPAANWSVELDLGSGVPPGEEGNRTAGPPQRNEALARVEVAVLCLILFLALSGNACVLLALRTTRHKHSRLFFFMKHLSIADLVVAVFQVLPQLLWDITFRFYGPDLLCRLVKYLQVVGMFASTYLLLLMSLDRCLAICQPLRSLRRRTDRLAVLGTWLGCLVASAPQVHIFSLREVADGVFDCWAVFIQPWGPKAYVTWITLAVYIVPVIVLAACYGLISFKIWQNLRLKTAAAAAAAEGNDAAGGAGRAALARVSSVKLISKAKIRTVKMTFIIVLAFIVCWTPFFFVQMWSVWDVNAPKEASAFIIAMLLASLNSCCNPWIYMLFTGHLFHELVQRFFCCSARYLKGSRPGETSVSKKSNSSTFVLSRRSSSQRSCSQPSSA

Cytochrome P450 2C19 = Cytochrome P450 2C19 (Homo sapiens, UniProt P33261); experiment: Inhibition of CYP450 2C19 transfected in human microsome; type: ADME; in short: as §4
Sequence of Cytochrome P450 2C19 (P33261 whole entry): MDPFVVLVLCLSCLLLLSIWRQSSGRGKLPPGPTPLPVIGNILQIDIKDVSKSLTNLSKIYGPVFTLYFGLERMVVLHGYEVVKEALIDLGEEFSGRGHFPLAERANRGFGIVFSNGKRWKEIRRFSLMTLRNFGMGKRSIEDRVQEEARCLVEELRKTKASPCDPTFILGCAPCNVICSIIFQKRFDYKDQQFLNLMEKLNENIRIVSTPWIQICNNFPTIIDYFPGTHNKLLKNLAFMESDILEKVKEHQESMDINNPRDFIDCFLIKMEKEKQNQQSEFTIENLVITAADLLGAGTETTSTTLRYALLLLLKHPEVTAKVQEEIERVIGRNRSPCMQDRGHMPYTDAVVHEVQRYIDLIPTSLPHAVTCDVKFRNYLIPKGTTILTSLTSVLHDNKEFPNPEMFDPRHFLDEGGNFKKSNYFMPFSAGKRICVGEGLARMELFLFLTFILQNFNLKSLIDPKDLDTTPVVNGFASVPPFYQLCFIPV

Cytochrome P450 2D6 = Cytochrome P450 2D6 (Homo sapiens, UniProt P10635); experiment: Inhibition of CYP450 2D6 transfected in human microsome using DEF fluorogenic substrate; type: ADME, microsomes; in short: as §4
Sequence of Cytochrome P450 2D6 (P10635 whole entry): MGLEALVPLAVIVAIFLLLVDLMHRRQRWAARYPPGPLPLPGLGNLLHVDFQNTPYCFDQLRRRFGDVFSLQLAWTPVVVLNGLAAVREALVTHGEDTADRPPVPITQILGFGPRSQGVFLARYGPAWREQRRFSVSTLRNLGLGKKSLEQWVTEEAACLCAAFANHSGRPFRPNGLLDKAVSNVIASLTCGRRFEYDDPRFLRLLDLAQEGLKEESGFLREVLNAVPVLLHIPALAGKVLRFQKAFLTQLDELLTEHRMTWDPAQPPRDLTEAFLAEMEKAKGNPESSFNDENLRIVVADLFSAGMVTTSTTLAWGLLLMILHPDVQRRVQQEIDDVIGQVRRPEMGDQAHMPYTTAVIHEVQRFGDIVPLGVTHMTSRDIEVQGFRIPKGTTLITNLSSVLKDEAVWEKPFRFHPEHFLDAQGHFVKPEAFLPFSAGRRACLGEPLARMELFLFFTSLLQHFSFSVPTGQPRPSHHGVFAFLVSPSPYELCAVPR

Cytochrome P450 3A4 [13] = target: T5, Cytochrome P450 3A4 (Homo sapiens, UniProt P08684); experiment: Inhibition of CYP450 3A4 transfected in human microsome using DEF fluorogenic substrate; type: ADME, microsomes; in short: as §4
T5 sequence (P08684 whole entry): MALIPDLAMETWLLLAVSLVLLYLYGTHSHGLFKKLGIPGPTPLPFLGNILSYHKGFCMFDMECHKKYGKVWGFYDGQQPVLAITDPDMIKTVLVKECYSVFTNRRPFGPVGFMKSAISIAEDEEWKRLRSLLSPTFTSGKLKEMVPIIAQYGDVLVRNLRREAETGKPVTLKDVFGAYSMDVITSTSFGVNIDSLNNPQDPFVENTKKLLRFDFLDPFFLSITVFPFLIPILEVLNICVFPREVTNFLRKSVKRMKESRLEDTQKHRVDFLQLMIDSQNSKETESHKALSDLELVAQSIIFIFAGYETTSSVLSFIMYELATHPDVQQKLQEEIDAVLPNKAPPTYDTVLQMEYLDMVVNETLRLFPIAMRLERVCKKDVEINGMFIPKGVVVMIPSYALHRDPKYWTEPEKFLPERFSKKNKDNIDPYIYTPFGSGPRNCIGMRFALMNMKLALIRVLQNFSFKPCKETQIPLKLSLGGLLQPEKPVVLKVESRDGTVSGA

Vasopressin V2 receptor = Vasopressin V2 receptor (Homo sapiens, UniProt P30518); experiment: Displacement of vasopressin from human V2R
Sequence of Vasopressin V2 receptor (P30518 whole entry): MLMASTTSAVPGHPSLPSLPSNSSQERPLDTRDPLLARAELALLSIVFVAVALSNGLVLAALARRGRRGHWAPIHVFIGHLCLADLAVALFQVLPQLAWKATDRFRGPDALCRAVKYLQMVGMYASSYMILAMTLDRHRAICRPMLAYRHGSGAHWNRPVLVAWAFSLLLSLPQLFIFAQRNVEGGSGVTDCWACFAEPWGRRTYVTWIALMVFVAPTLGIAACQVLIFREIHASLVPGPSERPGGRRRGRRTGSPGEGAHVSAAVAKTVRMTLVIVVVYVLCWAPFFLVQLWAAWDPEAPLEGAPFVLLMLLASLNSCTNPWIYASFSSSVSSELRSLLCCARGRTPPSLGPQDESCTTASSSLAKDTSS

Oxytocin receptor [14] = target: T1, Oxytocin receptor; experiment: Antagonist activity against human OTR expressed in CHO cells measured as calcium influx by FLIPR assay; type: functional, cell-based
[15] = Half life in dog; type: ADME, organism-based, Canis lupus familiaris; details: in vivo
[16] = as §3; type: ADME, organism-based, Canis lupus familiaris; details: in vivo
Cytochrome P450 3A4 [17] = target: T5, Cytochrome P450 3A4; experiment: Inhibition of CYP450 3A4 transfected in human microsome using PPR fluorogenic substrate; type: ADME, microsomes
Rattus norvegicus = experiment: Reduction in oxytocin-induced uterine contraction in iv dosed anaesthetized rat; type: functional, organism-based
In short: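 Anaesthetized rats; uterine contractions elicited by iv oxytocin at a standard dose of 0.3 ug/kg. Test compound then given iv in rising doses (0.1, 0.3, 1 mg/kg) and the fall in contractility recorded. Plasma IC50 taken as the plasma concentration giving 50% inhibition of the response to the standard oxytocin dose.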

Vasopressin V1a receptor = Vasopressin V1a receptor (Homo sapiens, UniProt P37288); experiment: Displacement of vasopressin from human V1aR
Sequence of Vasopressin V1a receptor (P37288 whole entry): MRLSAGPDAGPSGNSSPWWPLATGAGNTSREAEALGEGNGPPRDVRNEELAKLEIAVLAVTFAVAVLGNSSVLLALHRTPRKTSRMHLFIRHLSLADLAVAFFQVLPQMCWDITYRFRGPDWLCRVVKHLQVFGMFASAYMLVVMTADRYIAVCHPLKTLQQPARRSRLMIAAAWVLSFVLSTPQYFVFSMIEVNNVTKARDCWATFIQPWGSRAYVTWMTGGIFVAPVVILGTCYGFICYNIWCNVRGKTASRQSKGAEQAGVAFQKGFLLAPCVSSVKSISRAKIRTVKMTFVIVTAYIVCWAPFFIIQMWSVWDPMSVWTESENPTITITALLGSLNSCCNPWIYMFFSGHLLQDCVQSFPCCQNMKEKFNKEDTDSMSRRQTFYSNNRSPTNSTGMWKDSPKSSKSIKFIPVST

Oxytocin receptor [18] = target: T1, Oxytocin receptor; experiment: […] activity at human OTR expressed in CHO cells assessed as inhibition of oxytocin-induced calcium mobilization by FLIPR assay; type: functional, cell-based

Q: What does the source list for `CC(C)C[C@@H]1C(=O)N[C@H](C2Cc3ccccc3C2)C(=O)N1[C@@H](C(=O)NC(C)C)c1ccc(F)cc1F`?
A: solubility [1]: 8 µg/mL (≈ 16.1 µM); clearance [2]: 11 mL/min/kg; AUC [3]: 174 ng·h/mL; bioavailability [4]: 46%; clearance [5]: 36 mL/min/kg; Ki (Oxytocin receptor [6]): 0.00126 µM; AUC [7]: 2880 ng·h/mL; F (Canis familiaris): 13%; chromatographic logD [8]: 3.4

Q: What does the source list for `CC(C)C[C@@H]1C(=O)N[C@H](C2Cc3ccccc3C2)C(=O)N1[C@@H](C(=O)NC(C)C)c1ccc2occc2c1`?
A: Vd [9]: 1.4 L/kg; IC50 (Cytochrome P450 1A2): 73 µM; Vd [10]: 0.9 L/kg; half-life [11]: 2 h; clearance [2]: 6 mL/min/kg; IC50 (Cytochrome P450 2C9): 3.5 µM; Ki (Vasopressin V1b receptor): > 6.31 µM; bioavailability [4]: 68%; clearance [5]: 9 mL/min/kg; Ki (Oxytocin receptor [12]): 0.0631 µM; Ki (Oxytocin receptor [6]): 0.001 µM; IC50 (Cytochrome P450 2C19): > 100 µM; IC50 (Cytochrome P450 2D6): 62 µM; IC50 (Cytochrome P450 3A4 [13]): 2.5 µM; Ki (Vasopressin V2 receptor): 5.01 µM; Ki (Oxytocin receptor [14]): 0.00398 µM; half-life [15]: 2.4 h; bioavailability [16]: 95%; IC50 (Cytochrome P450 3A4 [17]): 4.3 µM; Activity (Rattus norvegicus): 5.4 mg/kg; Ki (Vasopressin V1a receptor): > 6.31 µM

Q: Which results are given for `CC(C)C[C@@H]1C(=O)N[C@H](C2Cc3ccccc3C2)C(=O)N1[C@@H](C(=O)N(C)C)c1ccc(F)cc1F`?
A: Vd [9]: 1.2 L/kg; IC50 (Cytochrome P450 1A2): 64 µM; solubility [1]: 83 µg/mL (≈ 172 µM); Vd [10]: 1.1 L/kg; half-life [11]: 1.1 h; clearance [2]: 7 mL/min/kg; AUC [3]: 770 ng·h/mL; IC50 (Cytochrome P450 2C9): 49 µM; Ki (Vasopressin V1b receptor): > 6.31 µM; bioavailability [4]: 53%; clearance [5]: 15 mL/min/kg; Ki (Oxytocin receptor [12]): 0.01 µM; Ki (Oxytocin receptor [6]): 0.000631 µM; IC50 (Cytochrome P450 2C19): > 100 µM; IC50 (Cytochrome P450 2D6): > 100 µM; IC50 (Oxytocin receptor [18]): 0.0037 µM; IC50 (Cytochrome P450 3A4 [13]): 89 µM; Ki (Vasopressin V2 receptor): 0.316 µM; Ki (Oxytocin receptor [14]): 0.00158 µM; half-life [15]: 2.1 h; bioavailability [16]: 51%; IC50 (Cytochrome P450 3A4 [17]): 62 µM; chromatographic logD [8]: 3.3; Activity (Rattus norvegicus): 0.22 mg/kg; IC50 (Rattus norvegicus; Rattus norvegicus): 0.227 µM; Ki (Vasopressin V1a receptor): > 6.31 µM
